{
  "source": "ChEMBL document CHEMBL4665711",
  "about": "“Synthesis of (Z)-3-(arylamino)-1-(3-phenylimidazo[1,5-a]pyridin-1-yl)prop-2-en-1-ones as potential cytotoxic agents” (Bioorg Med Chem Lett, 2020)",
  "key": {"[1]": {"system": "HCT-116", "test": "Induction of apoptosis in human HCT-116 cells assessed as viable cells at 2.5 uM incubated for 48 hrs by annexin-V and propidium iodide staining based flow cytometry analysis (reference value: 96.29 %)", "assay_type": "functional", "details": "read-out: Activity"}, "[2]": {"system": "HCT-116", "test": "Induction of apoptosis in human HCT-116 cells assessed as micronuclei formation at 0.5 to 2.5 uM incubated for 48 hrs by DAPI staining based fluorescence microscopic analysis", "assay_type": "functional, cell-based", "details": "dose microM 0.5-2.5, time 48.0 hrs", "summary_of_the_method": "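Nuclear morphology was imaged by fluorescence microscopy using a DAPI filter at 200×; untreated cells served as control.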"}, "[3]": {"system": "HCT-116", "test": "Induction of cell cycle arrest in human HCT-116 cells assessed as G2/M phase at 1 uM incubated for 48 hrs by propidium iodide based flow cytometry analysis (reference value: 15.3 %)", "assay_type": "functional"}, "[4]": {"system": "HCT-116", "test": "Cytotoxicity against human HCT-116 cells assessed as induction of cell morphological changes at 0.5 to 2.5 uM incubated for 48 hrs by phase contrast microscopy", "assay_type": "functional, cell-based", "details": "dose microM 0.5-2.5, time 48.0 hrs"}, "[5]": {"system": "HCT-116", "test": "Induction of apoptosis in human HCT-116 cells assessed as early apoptotic cells at 0.5 uM incubated for 48 hrs by annexin-V and propidium iodide staining based flow cytometry analysis (reference value: 1.87 %)", "assay_type": "functional"}, "[6]": {"system": "HCT-116", "test": "Induction of cell cycle arrest in human HCT-116 cells assessed as G0/G1 phase at 0.5 uM incubated for 48 hrs by propidium iodide based flow cytometry analysis (reference value: 28.2 %)", "assay_type": "functional"}, "[7]": {"system": "HCT-116", "test": "Cytotoxicity against human HCT-116 cells assessed as reduction in cell viability incubated for 48 hrs by MTT assay", "assay_type": "functional, cell-based", "details": "HCT-116, 48 h", "summary_of_the_method": "(§1)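 Cancer cell lines were exposed to drug for 48 h, and the 50% inhibitory concentration was determined. Values are averages of three individual experiments. A549, HCT-116, BT-474 and MDA-MB-231 are human lines; B16F10 is a murine melanoma line.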"}, "[8]": {"system": "HCT-116", "test": "Induction of cell cycle arrest in human HCT-116 cells assessed as G0/G1 phase at 1 uM incubated for 48 hrs by propidium iodide based flow cytometry analysis (reference value: 28.2 %)", "assay_type": "functional"}, "[9]": {"system": "HCT-116", "test": "Induction of cell cycle arrest in human HCT-116 cells assessed as S phase at 1 uM incubated for 48 hrs by propidium iodide based flow cytometry analysis (reference value: 7.8 %)", "assay_type": "functional"}, "[10]": {"system": "HCT-116", "test": "Induction of mitochondrial membrane potential loss in human HCT-116 cells assessed as cells with depolarized mitochondria by measuring increase in J-monomer green fluorescence intensity at 1 uM incubated for 48 hrs by JC1 staining based flow cytometry analysis (reference value: 12.53 %)", "assay_type": "functional"}, "[11]": {"system": "HCT-116", "test": "Induction of apoptosis in human HCT-116 cells assessed as viable cells at 1 uM incubated for 48 hrs by annexin-V and propidium iodide staining based flow cytometry analysis (reference value: 96.29 %)", "assay_type": "functional", "details": "read-out: Activity"}, "[12]": {"system": "B16-F10", "test": "Cytotoxicity against mouse B16-F10 cells assessed as reduction in cell viability incubated for 48 hrs by MTT assay", "assay_type": "functional, cell-based", "details": "B16-F10, 48 h", "summary_of_the_method": "as §1"}, "[13]": {"system": "HCT-116", "test": "Induction of apoptosis in human HCT-116 cells assessed as necrotic cells at 0.5 uM incubated for 48 hrs by annexin-V and propidium iodide staining based flow cytometry analysis (reference value: 0.36 %)", "assay_type": "functional"}, "[14]": {"system": "HCT-116", "test": "Induction of cell cycle arrest in human HCT-116 cells assessed as G2/M phase at 0.5 uM incubated for 48 hrs by propidium iodide based flow cytometry analysis (reference value: 15.3 %)", "assay_type": "functional"}, "[15]": {"system": "HCT-116", "test": "Induction of apoptosis in human HCT-116 cells assessed as late apoptotic cells at 1 uM incubated for 48 hrs by annexin-V and propidium iodide staining based flow cytometry analysis (reference value: 1.48 %)", "assay_type": "functional"}, "[16]": {"system": "HCT-116", "test": "Induction of cell cycle arrest in human HCT-116 cells assessed as sub-G1 phase at 1 uM incubated for 48 hrs by propidium iodide based flow cytometry analysis (reference value: 2.1 %)", "assay_type": "functional"}, "[17]": {"system": "HCT-116", "test": "Induction of apoptosis in human HCT-116 cells assessed as late apoptotic cells at 2.5 uM incubated for 48 hrs by annexin-V and propidium iodide staining based flow cytometry analysis (reference value: 1.48 %)", "assay_type": "functional"}, "[18]": {"system": "HCT-116", "test": "Induction of mitochondrial membrane potential loss in human HCT-116 cells assessed as cells with depolarized mitochondria by measuring increase in J-monomer green fluorescence intensity at 2.5 uM incubated for 48 hrs by JC1 staining based flow cytometry analysis (reference value: 12.53 %)", "assay_type": "functional"}, "[19]": {"system": "HCT-116", "test": "Induction of mitochondrial membrane potential loss in human HCT-116 cells assessed as cells with hyperpolarized mitochondria by measuring decrease in J-aggregates red fluorescence intensity at 2.5 uM incubated for 48 hrs by JC1 staining based flow cytometry analysis (reference value: 86.42 %)", "assay_type": "functional", "design": "scale not given: the % may be the effect or the level left"}},
  "note": "The source made the active and inactive calls. No cut-off for these calls is given here.",
  "data": [
    {"smiles": "O=C(/C=C\\Nc1ccc(Cl)cc1)c1nc(-c2ccc(F)cc2)n2ccccc12", "values": [
      {"measurement": "viability at 2.5 µM", "setting": "[1]", "value": 77.4, "unit": "%"},
      {"measurement": "Activity", "setting": "[2]", "value": "Active"},
      {"measurement": "Activity", "setting": "[3]", "value": 16.4, "unit": "%"},
      {"measurement": "Activity", "setting": "[4]", "value": "Active"},
      {"measurement": "Activity", "setting": "[5]", "value": 6.17, "unit": "%"},
      {"measurement": "Activity", "setting": "[6]", "value": 31.5, "unit": "%"},
      {"measurement": "IC50", "setting": "[7]", "value": 1.21, "unit": "µM"},
      {"measurement": "Activity", "setting": "[8]", "value": 38.7, "unit": "%"},
      {"measurement": "Activity", "setting": "[9]", "value": 9.7, "unit": "%"},
      {"measurement": "Activity", "setting": "[10]", "value": 20.53, "unit": "%"},
      {"measurement": "viability at 1 µM", "setting": "[11]", "value": 85.8, "unit": "%"},
      {"measurement": "IC50", "setting": "[12]", "value": 11, "unit": "µM"},
      {"measurement": "Activity", "setting": "[13]", "value": 0.68, "unit": "%"},
      {"measurement": "Activity", "setting": "[14]", "value": 15, "unit": "%"},
      {"measurement": "Activity", "setting": "[15]", "value": 6.94, "unit": "%"},
      {"measurement": "Activity", "setting": "[16]", "value": 1.9, "unit": "%"},
      {"measurement": "Activity", "setting": "[17]", "value": 6.97, "unit": "%"},
      {"measurement": "Activity", "setting": "[18]", "value": 20.68, "unit": "%"},
      {"measurement": "Activity", "setting": "[19]", "value": 76.3, "unit": "%"}
    ]}
  ]
}
